Source: ChEMBL document CHEMBL4270636, “5'-Chloro-2,2'-dihydroxychalcone and related flavanoids as treatments for prostate cancer” (Eur J Med Chem, 2018)
Each block holds one compound with its values, some of them ahead of it. Calls of active or inactive are those of the source. The rule behind the calls is not given here.

How the values were obtained:
[1] = target: T1, Androgen receptor (Homo sapiens, UniProt P10275); assay: Antagonist activity at AR in human LNCAP cells assessed as reduction in DHT-induced transcriptional activation after 24 hrs by luciferase reporter gene assay; assay type: cell-based
T1 sequence (P10275 whole entry): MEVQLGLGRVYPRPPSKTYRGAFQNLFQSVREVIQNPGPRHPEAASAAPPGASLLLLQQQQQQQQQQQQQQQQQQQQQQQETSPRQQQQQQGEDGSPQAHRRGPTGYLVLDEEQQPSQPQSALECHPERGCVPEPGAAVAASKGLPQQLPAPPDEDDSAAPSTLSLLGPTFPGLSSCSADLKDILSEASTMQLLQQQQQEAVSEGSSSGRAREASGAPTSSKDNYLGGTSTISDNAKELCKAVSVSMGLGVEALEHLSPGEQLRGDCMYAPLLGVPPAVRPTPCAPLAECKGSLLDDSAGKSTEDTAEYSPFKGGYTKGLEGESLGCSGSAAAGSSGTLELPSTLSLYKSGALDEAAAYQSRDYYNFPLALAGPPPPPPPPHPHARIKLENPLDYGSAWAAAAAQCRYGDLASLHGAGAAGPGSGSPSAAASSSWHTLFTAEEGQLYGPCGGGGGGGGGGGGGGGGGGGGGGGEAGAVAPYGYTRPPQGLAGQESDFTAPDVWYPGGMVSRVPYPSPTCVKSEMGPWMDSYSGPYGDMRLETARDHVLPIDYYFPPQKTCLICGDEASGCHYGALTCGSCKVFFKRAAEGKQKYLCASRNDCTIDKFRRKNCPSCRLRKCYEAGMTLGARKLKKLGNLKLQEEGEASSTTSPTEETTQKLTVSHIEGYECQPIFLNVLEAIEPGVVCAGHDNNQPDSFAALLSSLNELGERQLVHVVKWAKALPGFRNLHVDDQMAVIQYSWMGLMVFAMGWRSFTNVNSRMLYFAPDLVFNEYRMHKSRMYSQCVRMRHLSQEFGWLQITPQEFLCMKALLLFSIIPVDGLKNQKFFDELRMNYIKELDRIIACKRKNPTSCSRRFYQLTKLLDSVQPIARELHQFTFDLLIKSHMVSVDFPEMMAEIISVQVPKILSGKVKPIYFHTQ

[2] = tested on: MDA-MB-231; assay: Antiproliferative activity against human MDA-MB-231 cells assessed as reduction in cell growth after 72 hrs by sulforhodamine B assay; assay type: functional, cell-based; details: MDA-MB-231, 72 h
[3] = Antiproliferative activity against human KBVIN cells assessed as reduction in cell growth after 72 hrs by sulforhodamine B assay; assay type: functional, cell-based
[4] = tested on: PC-3; assay: Cell cycle arrest in human PC3 cells assessed as accumulation at G2/M phase at 200 nM after 24 hrs by propidium iodide staining based flow cytometry; assay type: functional
[5] = target: T2, Androgen receptor (Homo sapiens) (UniProt P10275); assay: Antagonist activity at AR (unknown origin) expressed in human PC3 cells assessed as reduction in DHT-induced transcriptional activation at 3 to 10 uM after 24 hrs by luciferase reporter gene assay; assay type: cell-based
T2 sequence (whole entry): T1 sequence (P10275 whole entry)
Method in brief: (§1)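 PC-3 cells (AR-negative) co-transfected with wild-type or AR-V7 expression vector plus PSA promoter-luciferase reporter (pGL3PSAp-5.8, 0.5 ug/well); seeded 50,000/well, transfected after 24 h, treated with compounds ± 1 nM DHT for 24 h from 24 h post-transfection; lysed cells read for luciferase activity by luminometer.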

[6] = tested on: Androgen receptor (Homo sapiens), P10275 [UNDEFINED MUTATION]; assay: Antagonist activity at AR V7 mutant (unknown origin) expressed in human PC3 cells assessed as reduction in DHT-induced transcriptional activation after 24 hrs by luciferase reporter gene assay; assay type: cell-based; method in brief: as §1
[7] = tested on: LNCaP; assay: Antiproliferative activity against human LNCAP cells assessed as reduction in cell growth at 10 uM treated every 2 days for 4 days by hemocytometry; assay type: functional, cell-based
[8] = target: T2, Androgen receptor (Homo sapiens); assay: Antagonist activity at AR in human LNCAP cells assessed as reduction in DHT-induced cell growth at 1 to 3 uM treated for every 2 days for 4 days by hemocytometry; assay type: cell-based
[9] = tested on: LNCaP; assay: Antiproliferative activity against human LNCAP cells assessed as reduction in cell growth treated every 2 days for 4 days by hemocytometry; assay type: functional, cell-based
[10] = tested on: PC-3; assay: Antiproliferative activity against human PC3 cells assessed as reduction in cell growth treated every 2 days for 4 days by hemocytometry; assay type: functional, cell-based
[11] = tested on: DU-145; assay: Antiproliferative activity against human DU145 cells assessed as reduction in cell growth treated every 2 days for 4 days by hemocytometry; assay type: functional, cell-based
[12] = species on record: Homo sapiens; assay: Antiproliferative activity against human LNCaP-SF cells assessed as reduction in cell growth at 10 uM treated every 2 days for 4 days by hemocytometry; assay type: functional, cell-based
Method in brief: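 LNCaP-SF castration-resistant subline cultured 4 days with compound at stated concentrations, with or without 0.1 nM DHT; growth assessed by cell counting.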

[13] = Antiproliferative activity against human PC3-TxR cells assessed as reduction in cell growth treated every 2 days for 4 days by hemocytometry; assay type: functional, cell-based
[14] = Antiproliferative activity against human PC3/TxR/CxR cells assessed as reduction in cell growth treated every 2 days for 4 days by hemocytometry; assay type: functional, cell-based
[15] = Antiproliferative activity against human DU145-TxR cells assessed as reduction in cell growth treated every 2 days for 4 days by hemocytometry; assay type: functional, cell-based
[16] = Antiproliferative activity against human DU145/TxR/CxR cells assessed as reduction in cell growth treated every 2 days for 4 days by hemocytometry; assay type: functional, cell-based; details: DU-145
[17] = tested on: A549; assay: Antiproliferative activity against human A549 cells assessed as reduction in cell growth after 72 hrs by sulforhodamine B assay; details: A549, 72 h
[18] = tested on: MCF7; assay: Antiproliferative activity against human MCF7 cells assessed as reduction in cell growth after 72 hrs by sulforhodamine B assay; details: MCF7, 72 h
[19] = tested on: KB; assay: Antiproliferative activity against human KB cells assessed as reduction in cell growth after 72 hrs by sulforhodamine B assay
[20] = tested on: PC-3; assay: Cell cycle arrest in human PC3 cells assessed as accumulation at Sub-G1 phase at 2 times IC50 after 24 to 48 hrs by propidium iodide staining based flow cytometry; assay type: functional
[21] = tested on: A549; assay: Cell cycle arrest in human A549 cells assessed as accumulation at G1 phase at 3 times IC50 after 24 to 48 hrs by propidium iodide staining based flow cytometry; assay type: functional
[22] = tested on: A549; assay: Cell cycle arrest in human A549 cells assessed as accumulation at Sub-G1 phase at 3 times IC50 after 24 to 48 hrs by propidium iodide staining based flow cytometry; assay type: functional
[23] = species on record: Homo sapiens; assay: Induction of microtubule depolymerization in human PC3 cells at 2 times IC50 after 24 hrs by […] microscopic analysis; assay type: cell-based
[24] = tested on: PC-3; assay: Antitumor activity against human PC3 cells xenografted in C.B-17 SCID mouse assessed as tumor growth inhibition at 30 mg/kg, ip administered every 4 days measured during compound dosing; assay type: functional, organism-based
Method in brief: (§2)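 Male C.B-17 scid mice (purchased at 7 weeks) given 2.0×10⁶ PC-3 cells in 50% matrigel subcutaneously on dorsal side at 8 weeks; at ~50 mm³ tumor, randomized into groups of 5, dosing from second day at 30 mg/kg i.p. every 4 days; tumor volume and body weight followed; mean ± SD.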

[25] = tested on: Mus musculus; assay: Toxicity in C.B-17 SCID mouse xenografted with human PC3 cells assessed as body weight loss at 30 mg/kg, ip administered every 4 days; assay type: organism-based; details: in vivo, 96 h; method in brief: as §2

SMILES: COc1ccc(/C=C\c2cc(OC)c(OC)c(OC)c2)cc1O
Activity [4]: Active

SMILES: O=C1CC(c2ccccc2O)Oc2ccc(Br)cc21 (stereo unspecified)
IC50 [1]: 1.77 µM

SMILES: O=C1CC(c2ccccc2O)Oc2ccc(Cl)cc21 (stereo unspecified)
IC50 [1]: 1.68 µM

SMILES: COc1ccc2oc(-c3ccccc3OC)cc(=O)c2c1
IC50 [1]: 6.19 µM

SMILES: O=C(/C=C/c1ccccc1O)c1cc(Br)ccc1O
IC50 [1]: 8.69 µM

SMILES: COc1ccc(/C=C/C(=O)c2cc(Cl)ccc2O)cc1OC
IC50 [1]: 5.25 µM

SMILES: O=C(/C=C/c1ccc2c(c1)OCO2)c1cc(Cl)ccc1O
IC50 [1]: 4.36 µM

SMILES: O=C1CC(c2ccccc2O)Oc2c(Br)cc(Br)cc21 (stereo unspecified)
IC50 [1]: 3.57 µM

The next lines start with results.

IC50 [1]: > 10 µM
SMILES: COc1ccc2c(c1)OC(c1ccccc1O)CC2=O (stereo unspecified)

IC50 [2]: 0.0096 µM
SMILES: CC(=O)O[C@H]1C(=O)[C@@]2(C)[C@H]([C@H](OC(=O)c3ccccc3)[C@]3(O)C[C@H](OC(=O)[C@H](O)[C@@H](NC(=O)c4ccccc4)c4ccccc4)C(C)=C1C3(C)C)[C@]1(OC(C)=O)CO[C@@H]1C[C@@H]2O [PACLITAXEL]
IC50 [3]: 1.73 µM

IC50 [1]: 1.42 µM
SMILES: O=C(/C=C/c1ccccc1O)c1cc(F)ccc1O

IC50 [1]: < 1 µM
inhibition [5]: Active
inhibition [6]: Dose-dependent effect
Activity [8]: Active
IC50 [9]: 3.52 µM
IC50 [10]: 1.52 µM
IC50 [11]: 4.5 µM
IC50 [17]: 9.1 µM
IC50 [2]: 5.1 µM
IC50 [18]: 4.9 µM
IC50 [19]: 5 µM
SMILES: O=C(/C=C/c1ccccc1O)c1cc(Cl)ccc1O
Activity [7]: Active
Activity [12]: Active
IC50 [13]: < 3 µM
IC50 [14]: 4.07 µM
IC50 [15]: 7.43 µM
IC50 [16]: 5.32 µM
IC50 [3]: 4.9 µM
Activity [20]: Active
Activity [21]: Active
Activity [22]: inactive
Activity [23]: Active
TGI [24]: Active
Activity [25]: Non-Toxic

IC50 [1]: 1.64 µM
SMILES: O=C(/C=C/c1ccccc1O)c1cc(I)ccc1O

IC50 [1]: 3.96 µM
SMILES: CCCOc1ccccc1/C=C/C(=O)c1cc(Br)ccc1O

IC50 [1]: 1.51 µM
SMILES: O=C(/C=C/c1ccccc1)c1cc(Cl)ccc1O

IC50 [1]: > 10 µM
SMILES: O=C1CC(c2ccccc2O)Oc2cc(O)cc(O)c21 (stereo unspecified)

IC50 [1]: 5.27 µM
SMILES: CCOc1ccccc1/C=C/C(=O)c1cc(Br)ccc1O
